# proCasp3 act: activates human procaspase-3. P42574. recombinant procaspase-3 D3A, Ac-DEVD-pNA absorbance 405 nm. activation, % at 8.5 µM. hit rate 0.11% among 330,000;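 active means activation above the mean of all tested compounds plus 3 SD, cut at about 21% in these data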
# Target sequence (P42574 whole entry D9A/D28A/D175A): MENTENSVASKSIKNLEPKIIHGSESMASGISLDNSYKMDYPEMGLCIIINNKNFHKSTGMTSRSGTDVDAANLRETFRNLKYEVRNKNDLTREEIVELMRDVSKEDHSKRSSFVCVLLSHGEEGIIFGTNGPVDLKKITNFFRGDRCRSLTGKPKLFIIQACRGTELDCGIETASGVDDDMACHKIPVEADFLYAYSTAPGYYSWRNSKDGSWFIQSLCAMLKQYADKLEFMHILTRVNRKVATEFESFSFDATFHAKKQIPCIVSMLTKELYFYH
#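 Evaluation: percent activation relative to control range; Material: Procaspase-3 D3A mutant, all three cleavage aspartates alanine; Compound: single dose, 8.5 µM nominal compound, 0.8% DMSO; Replication: one well per compound; Signal: absorbance at 405 nm, 0 and 120 min; Schedule: 1 h preincubation plus 2 h reaction at 25 °C.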
# CHT inh: human CHT choline transport inhibition | CHT-expressing cells, membrane potential dye, choline response; hits give low values | B-score at 10 µM | hit rate 0.86% among 310,000 | AID 488975 | Q9GZV3;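 active means B-score over 3 SD under the library average, and starting fluorescence ratio not unusually high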;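 further: choline stimulus applied at its EC90 after an EC20 pre-addition; B-score computed on integrated fluorescence ratio after choline addition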
# CHT PAM: human CHT allosteric activation; hit rate 0.49% among 310,000; B-score at 10 µM; CHT-expressing cells, membrane potential dye, choline EC20; hits give high values; LV-AA mutant CHT in HEK293 cells; AID 488977; Q9GZV3;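 active means initial fluorescence not abnormally high and integrated response B-score, plate-corrected, over 3 SD above library mean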
# procasp7 counter: counter-screen: procaspase-7 (human) activation; hit rate 0.093% among 330,000; P55210; recombinant procaspase-7, Ac-DEVD-pNA absorbance 405 nm; D23A/D198A/D206A triple mutant, cannot self-cleave; scale: DMSO 0, 5 µM enzyme 100; activation, % at 8.5 µM;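 active means percent activation above the screen-wide mean plus 3 SD, cut at about 25% in these data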
# Target sequence (P55210 whole entry D23A/D198A/D206A): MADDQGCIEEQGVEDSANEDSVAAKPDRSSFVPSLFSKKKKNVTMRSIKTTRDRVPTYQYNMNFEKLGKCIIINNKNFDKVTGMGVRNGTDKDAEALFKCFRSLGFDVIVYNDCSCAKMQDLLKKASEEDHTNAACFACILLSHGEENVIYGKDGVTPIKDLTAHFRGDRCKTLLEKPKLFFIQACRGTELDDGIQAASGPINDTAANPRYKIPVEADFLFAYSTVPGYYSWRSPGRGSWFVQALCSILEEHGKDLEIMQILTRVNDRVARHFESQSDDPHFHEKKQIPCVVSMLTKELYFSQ
#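 Replicates: singlicate. Assay system: Procaspase-7 triple mutant (PC-7 D3A). Signal: 405 nm absorbance of p-nitroaniline. Times: 1 h preincubation, 2 h reaction. Buffer or medium: Zinc-free HEPES pH 7.4 with 300 mM NaCl, 0.01% Triton X-100. Also added: DEVD-pNA substrate. Benchmarks: DMSO wells as 0%, DMSO with 5 µM added PC-7 as 100%.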
# CHT block conf: confirmation of human choline transporter CHT inhibitors. shares compounds with CHT inh. CHT-expressing cells, choline membrane potential dye; LV-to-AA substituted CHT, HEK293 cells. CHT activity remaining % of control (hits give low values), % at 10 µM. hit rate 70% among 2,400;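 active means choline transporter activity left, mean of duplicates at 10 µM, below buffer-only control mean minus 3 SD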;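 further: depolarization triggered by choline at its EC90 following an EC20 pre-addition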
# HEK293 MPD ctr: counter-screen for CHT inhibitors: effect in parental HEK293 cells | shares compounds with CHT inh | membrane potential dye, choline response; active = decrease or increase beyond buffer ±3SD | membrane potential ratio readout (active if shifted either direction beyond buffer ±3SD; no single direction) at 10 µM | hit rate 4% among 2,400 | AID 493222;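 further: parental cells lack the transporter so any hit is non-specific; ratio is peak minus trough fluorescence over baseline after EC90 choline challenge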
# Hits are given with their value; – = inactive; · = no result shown. Hits are enriched below; roughly 1.3% of the tested compounds scored in any of these assays.
SMILES,proCasp3 act,CHT inh,CHT PAM,procasp7 counter,CHT block conf,HEK293 MPD ctr
CCOc1cc(/C=C2/C(=O)ON=C2C)cc(Br)c1O,–,-9.6,–,–,42%,–
CC1CN(C(=O)COc2ccc3c(-c4ccccc4)cc(=O)oc3c2)CC(C)O1 (stereo unspecified),–,·,·,–,·,·
Cn1c(=O)n(CC(=O)N2CCN(c3nnc(-c4ccccc4)c4ccccc34)CC2)c2ccccc21,–,-5.79,–,–,–,–
C=CCn1c(O)c(N=O)c2ccccc21,–,–,–,–,·,·
O=C(NCc1ccc2c(c1)OCO2)c1ccc(COc2cc(Cl)ccc2Cl)o1,–,-5.12,–,–,–,–
S=c1[nH]nc(-c2ccccn2)n1/N=C/c1cccc(Cl)c1,–,-5.72,–,–,–,–
O=C1c2ccccc2C(=O)c2c(Nc3ccc(CCO)cc3)ccc(O)c21,–,-7.41,–,–,66.8%,–
COc1ccc(C2=NN(c3nc(C(=O)O)cs3)C(O)(C(F)(F)F)C2)c(OC)c1 (stereo unspecified),–,-8.9,–,–,42%,–
Cc1cc(C(=O)N2CCN(c3ncccn3)CC2)nn1C,–,–,–,–,·,·
O=c1cc(-c2ccccc2)c2c(O)cc(O)cc2o1,–,-4.97,–,–,50.4%,–
Cc1nnc(NC(=O)c2ccc(S(=O)(=O)N3CC(C)CC(C)C3)cc2)o1 (stereo unspecified),–,–,–,–,·,·
CC(c1ccccc1)n1c(SCC(=O)Nc2ccccc2)n[nH]c1=O (stereo unspecified),–,–,–,–,·,·
Oc1c(Br)cc(Br)cc1C=Nc1ccc2c(c1)OCO2,–,-6.4,–,–,–,–
N#C/C(=N\Nc1ccccc1Cl)C(=O)c1ccccc1,–,–,–,–,·,·
COc1ccccc1CN1C(=O)[C@@H]2C(CCC(N)=O)NC3(C(=O)Nc4c3ccc(Cl)c4C)[C@@H]2C1=O (stereo partly specified),–,-6.08,–,–,60.6%,–
CCc1nnc(NS(=O)(=O)c2ccc(NC(=S)NC(=O)/C=C/c3ccccc3)cc2)s1,–,–,–,–,·,·
CC1=[N+](C)N(c2ccccc2)C(=O)C1N=Cc1c(Cl)cccc1Cl (stereo unspecified),–,–,–,–,·,·
O=C(N/N=C/c1ccc2cccc(OCc3ccccc3)c2n1)c1ccc(Br)cc1,–,–,–,–,·,·
O=C(NCCc1ccccn1)c1ccc(OC2CCN(CCc3ccccc3)CC2)cc1,·,–,–,·,·,·
CC1C(=O)Nc2ccccc2N1C(=O)c1ccc(F)cc1 (stereo unspecified),–,–,–,–,·,·
O=C(O)c1ccc(NC2=C(Cl)C(=O)c3ccccc3C2=O)cc1,–,-10,–,–,32%,–
OCC1OC(n2cnc3c(NCCc4ccccc4)ncnc32)C(O)C1O (stereo unspecified),–,–,–,–,·,·
Oc1c(Br)cc(/C=N/n2c(-c3ccccc3)n[nH]c2=S)cc1Br,·,–,–,·,·,·
Cc1c(Cl)cccc1NC(=O)CSc1nncn1-c1ccccn1,–,–,–,–,·,·
O=C(Nc1nnc(S(=O)(=O)N2CCCCC2)s1)c1cccc(Br)c1,–,–,–,–,·,·
SMILES,proCasp3 act,CHT inh,CHT PAM,procasp7 counter,CHT block conf,HEK293 MPD ctr
O=c1nc2ccccn2c2ccc(S(=O)(=O)N3CCCCC3)cc12,–,–,–,–,·,·
COC(=O)C(CC(=O)c1ccccc1)CC(=O)c1ccccc1,–,-5,–,–,–,–
c1ccc2[nH]c(CSc3nc4ccccc4s3)nc2c1,–,-5.97,–,–,–,–
Cn1nc(C(F)(F)F)c(-c2ccccc2)c1NC(=O)c1ccco1,–,-5.6,–,–,36%,–
COc1cc(CNc2ccc(N3CCCCC3)cc2)ccc1OCC(=O)NC(C)(C)C,–,-9.9,–,–,47.2%,–
Cc1cccc(C)c1OCc1cc(C(=O)N2CCN3CCCC3C2)no1 (stereo unspecified),·,–,–,·,·,·
COc1ccccc1N1CCN(C2CCCN(C(=O)CCc3c(C)noc3C)C2)CC1 (stereo unspecified),–,–,–,–,·,·
COc1ccc(NC(=O)CCCNC(=O)c2ccc(Cl)cc2)cc1OC,–,-6.6,–,–,–,–
COc1ccc(C(=O)NCc2nc(C)c(C)s2)cc1OC1CCN(C(C)C)CC1,–,-13,–,–,3.8%,–
Cc1cc(/C=N/NC(=O)c2ccncc2)c(C)n1-c1ccccc1,–,-6.79,–,–,30.0%,–
CCN(Cc1ccccc1)c1ccc(/C=N/N=C(N)N)cc1,–,–,–,–,·,·
COC(=O)C1CN(C(=O)C(C)Oc2ccccc2Cl)c2ccccc2O1 (stereo unspecified),–,-5.2,–,–,71%,–
CCCCn1c(SCC(=O)N2CCN(c3ccccc3)CC2)nc2ccsc2c1=O,–,-5.7,–,–,–,–
O=[N+]([O-])c1ccc(NNC(=S)Nc2ccc(F)cc2)cc1,–,-6.95,–,–,–,–
O=C1NC(=O)/C(=C/c2cccc3ccccc23)S1,–,-4.99,–,–,62.2%,–
Cc1cc[n+](Cc2ccccc2)c(N)c1,–,–,–,–,·,·
CCC(=O)N1CCc2cc(S(=O)(=O)NC(C(=O)N3CCN(c4ccc(F)cc4)CC3)C(C)C)ccc21 (stereo unspecified),–,–,–,–,·,·
O=C(OCC(=O)c1ccccc1Cl)C1=NN(c2ccccc2)C(=O)CC1,–,·,·,–,·,·
Cc1cccc(/C=N/NC(=O)c2ccc(NC(=O)c3ccccc3Cl)cc2)n1,–,–,–,–,·,·
COc1ccc(CN(C(=O)c2cccs2)C(C(=O)NC2CCCCC2)c2ccc3ncccc3c2)cc1 (stereo unspecified),–,-8.1,–,–,43%,–
CCOc1[nH]c(/N=C/c2ccco2)c(C#N)c1C#N,–,-5.1,–,–,53%,–
O=C(NCc1ccccc1Cl)C1CCC(=O)N(CC2CCCCC2)C1 (stereo unspecified),–,–,–,–,·,·
CN(CC(=O)Nc1cccc(F)c1)CC(=O)NC(c1ccccc1)c1ccccc1,–,·,·,–,·,·
O=C(COc1ccccc1[N+](=O)[O-])N(Cc1ccccc1)c1ccccn1,–,–,–,–,·,·
CN(C)S(=O)(=O)c1ccc(Cl)c(C(=O)NNC(=O)c2ccc3c(c2)OCO3)c1,–,·,·,–,·,·
Cc1ccc(NC(=S)NNC(=O)c2cccc([N+](=O)[O-])c2)cc1Cl,–,-5.68,–,–,54.1%,–
Cc1noc(NC(=O)c2c(-c3c(Cl)cccc3Cl)noc2C)c1[N+](=O)[O-],–,-6.1,–,–,48%,–
O=C1c2cccc3c(Nc4ccccc4Cl)c([N+](=O)[O-])cc(c23)C(=O)N1CCO,–,-5.5,–,–,71%,–
CCOC(=O)C(CC(=O)c1ccccc1)CC(=O)c1ccccc1,·,–,–,·,·,·

# Source: PubChem BioAssay (several laboratories)
